Assay results taken from publication PMC9636331 (Blood Advances, 2022).
Several values for one entry are separate records, joined by “and”; a condition that tells them apart may be missing. Equal values may be shown once. Entries after “also recorded” stand apart in the source; their conditions may differ.

Experiments:
[1] = test system: PNH patients with active hemolysis; assay: Serum LDH levels, phase 2 study of iptacopan monotherapy; type: in vivo, human; conditions: cohort 2 (50/200 mg bid), until week 12
How it was run: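 Primary endpoint: serum LDH reduction ≥60% from baseline, or LDH below ULN, at any time up to week 12. Baseline was the mean of the last 3 screening values before randomization. If LDH had not fallen ≥40% by day 15, the dose was to be raised from day 17, and raised further for cohort 1 at day 29, with a maximum of 200 mg twice daily.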

[2] = test system: PNH patients with active hemolysis; assay: Hb and other markers of hemolysis; type: in vivo, human
How it was run: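 Secondary hemolysis markers (total and free Hb, bilirubin, reticulocyte count, RBC count, haptoglobin) were measured in PNH patients over 12 weeks of twice-daily test compound. Dosing was 25 mg for 4 weeks then 100 mg (cohort 1), or 50 mg then 200 mg (cohort 2). Baseline for each variable was the mean of all pretreatment values.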

PNH-type RBCs = assay: Flow cytometry of PNH-type RBCs and C3 fragment deposition on RBCs; type: in vivo, human
[3] = test system: PNH patients with active hemolysis; assay: Safety and tolerability; type: in vivo, human
[4] = Plasma pharmacokinetics of iptacopan; type: in vivo, human
How it was run: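 Plasma samples were taken predose on days 2, 15, 29 and 57, and at 0.25, 1, 2, 4 and 6 h post-dose on days 29 and 57. Doses were 25/50 mg twice daily for 4 weeks, then 100/200 mg twice daily. Assay was validated LC-MS/MS, LLOQ approximately 1 ng/mL. Cmax, AUC, Ctrough and Tmax were derived noncompartmentally.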

[5] = test system: complement alternative pathway; assay: Wieslab complement assay; type: in vivo, human; conditions: 200 mg twice daily; data not shown
How it was run: (§1)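 Adult PNH patients, randomized 1:1, took the test compound 25 mg twice daily for 4 weeks then 100 mg twice daily (cohort 1), or 50 mg then 200 mg twice daily (cohort 2). Alternative-pathway target engagement was measured as circulating fragment Bb and by Wieslab assay. Sigmoid Emax models related both to individual steady-state Ctrough at baseline and after 4 weeks at each dose (days 29, 57).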

fragment Bb = assay: Circulating fragment of factor B; type: in vivo, human; conditions: after the first dose of 25 mg twice daily or higher
How it was run: as §1

[6] = ref data on file, cited from earlier work
[7] = test system: PNH patients with persistent hemolysis despite ongoing treatment with eculizumab; conditions: add-on to eculizumab, week 13; cited from earlier work
[8] = until data cutoff, listed as iptacopan
[9] = nonclinical and phase 1 studies

Compound: CCO[C@H]1CCN(Cc2c(OC)cc(C)c3[nH]ccc23)[C@H](c2ccc(C(=O)O)cc2)C1 [Iptacopan]
- LDH levels maintained by all patients [1]: < 1.5 × ULN
- Patients with Hb levels above 120 g/L ([2]; week 12, both cohorts): 5
- Patients achieving reticulocyte count ≤150 × 10^9/L, number ([2]; week 12, cohort 1): 4
- Patients achieving reticulocyte count ≤150 × 10^9/L, percent ([2]; week 12, cohort 1): 66.7%
- Patients with Hb levels above 120 g/L ([2]; week 12, cohort 1): 3
- Mean bilirubin level ([2]; week 12, cohort 1, baseline 32.4): 11.7 µmol/L
- Mean Hb level ([2]; week 12, cohort 1, baseline 88.5): 115.2 g/L
- Mean reticulocyte count ([2]; week 12, cohort 1, baseline 217.6): 1.308e+11 L⁻¹
- Patients achieving reticulocyte count ≤150 × 10^9/L, number ([2]; week 12, cohort 2): 4
- Patients achieving reticulocyte count ≤150 × 10^9/L, percent ([2]; week 12, cohort 2): 100%
- Patients with Hb levels above 120 g/L ([2]; week 12, cohort 2): 2
- Mean bilirubin level ([2]; week 12, cohort 2, baseline 35.3): 14.8 µmol/L
- Mean Hb level ([2]; week 12, cohort 2, baseline 76.9): 109.0 g/L
- Mean reticulocyte count ([2]; week 12, cohort 2, baseline 211.1): 1.048e+11 L⁻¹
- Clone size (PNH red blood cells, type II+III) (%), mean, Raw (PNH-type RBCs; Week 12, 25 mg/100 mg (cohort 1), baseline 33.6): 82.9%
- Clone size (PNH red blood cells, type II+III) (%), mean, Raw (PNH-type RBCs; Week 12, 50 mg/200 mg (cohort 2), baseline 49.1): 91.1%
- Effect on C3d deposition on RBC (PNH-type RBCs; both cohorts): near-total abrogation of C3d deposition on RBC
- AE by preferred term: Abdominal discomfort ([3]; 25 mg/100 mg, n = 7): 2 (28.6) n (%)
- AE by preferred term: Blood alkaline phosphatase increased ([3]; 25 mg/100 mg, n = 7): 1 (14.3) n (%)
- AE by preferred term: Cough ([3]; 25 mg/100 mg, n = 7): 2 (28.6) n (%)
- AE by preferred term: Headache ([3]; 25 mg/100 mg, n = 7): 1 (14.3) n (%)
- AE by preferred term: Oropharyngeal pain ([3]; 25 mg/100 mg, n = 7): 2 (28.6) n (%)
- AE by preferred term: Pyrexia ([3]; 25 mg/100 mg, n = 7): 2 (28.6) n (%)
- AE by preferred term: Upper respiratory tract infection ([3]; 25 mg/100 mg, n = 7): 2 (28.6) n (%)
- AEs leading to discontinuation of study treatment, number of events (nE) ([3]; 25 mg/100 mg, n = 7): 0
- AEs leading to discontinuation of study treatment, number of patients ([3]; 25 mg/100 mg, n = 7): 0 nS (%)
- AEs of mild intensity, number of events (nE) ([3]; 25 mg/100 mg, n = 7): 29
- AEs of mild intensity, number of patients ([3]; 25 mg/100 mg, n = 7): 4 (57.1) nS (%)
- AEs of moderate intensity, number of events (nE) ([3]; 25 mg/100 mg, n = 7): 2
- AEs of moderate intensity, number of patients ([3]; 25 mg/100 mg, n = 7): 1 (14.3) nS (%)
- AEs of severe/serious intensity, number of events (nE) ([3]; 25 mg/100 mg, n = 7): 0
- AEs of severe/serious intensity, number of patients ([3]; 25 mg/100 mg, n = 7): 0 nS (%)
- Study drug-related AEs leading to discontinuation of study treatment, number of events (nE) ([3]; 25 mg/100 mg, n = 7): 0
- Study drug-related AEs leading to discontinuation of study treatment, number of patients ([3]; 25 mg/100 mg, n = 7): 0 nS (%)
- Study drug-related AEs, number of events (nE) ([3]; 25 mg/100 mg, n = 7): 6
- Study drug-related AEs, number of patients ([3]; 25 mg/100 mg, n = 7): 1 (14.3) nS (%)
- Total AEs, number of events (nE) ([3]; 25 mg/100 mg, n = 7): 31
- Total AEs, number of patients ([3]; 25 mg/100 mg, n = 7): 4 (57.1) nS (%)
- AE by preferred term: Abdominal discomfort ([3]; 50 mg/200 mg, n = 6): 0 n (%)
- AE by preferred term: Blood alkaline phosphatase increased ([3]; 50 mg/200 mg, n = 6): 1 (16.7) n (%)
- AE by preferred term: Headache ([3]; 50 mg/200 mg, n = 6): 3 (50.0) n (%)
- AE by preferred term: Oropharyngeal pain ([3]; 50 mg/200 mg, n = 6): 0 n (%)
- AE by preferred term: Pyrexia ([3]; 50 mg/200 mg, n = 6): 0 n (%)
- AE by preferred term: Upper respiratory tract infection ([3]; 50 mg/200 mg, n = 6): 0 n (%)
- AEs leading to discontinuation of study treatment, number of events (nE) ([3]; 50 mg/200 mg, n = 6): 1
- AEs leading to discontinuation of study treatment, number of patients ([3]; 50 mg/200 mg, n = 6): 1 (16.7) nS (%)
- AEs of mild intensity, number of events (nE) ([3]; 50 mg/200 mg, n = 6): 6
- AEs of mild intensity, number of patients ([3]; 50 mg/200 mg, n = 6): 4 (66.7) nS (%)
- AEs of moderate intensity, number of events (nE) ([3]; 50 mg/200 mg, n = 6): 1
- AEs of moderate intensity, number of patients ([3]; 50 mg/200 mg, n = 6): 1 (16.7) nS (%)
- AEs of severe/serious intensity, number of events (nE) ([3]; 50 mg/200 mg, n = 6): 0
- AEs of severe/serious intensity, number of patients ([3]; 50 mg/200 mg, n = 6): 0 nS (%)
- Study drug-related AEs leading to discontinuation of study treatment, number of events (nE) ([3]; 50 mg/200 mg, n = 6): 1
- Study drug-related AEs leading to discontinuation of study treatment, number of patients ([3]; 50 mg/200 mg, n = 6): 1 (16.7) nS (%)
- Study drug-related AEs, number of events (nE) ([3]; 50 mg/200 mg, n = 6): 3
- Study drug-related AEs, number of patients ([3]; 50 mg/200 mg, n = 6): 3 (50.0) nS (%)
- Total AEs, number of events (nE) ([3]; 50 mg/200 mg, n = 6): 7
- Total AEs, number of patients ([3]; 50 mg/200 mg, n = 6): 5 (83.3) nS (%)
- Deaths ([3]; 13 patients, until data cutoff): No deaths
- Tolerability ([3]; 13 patients, until data cutoff): overall well-tolerated and safe
- Tolerability ([3]; 13 patients, until data cutoff, listed as iptacopan): safe and well-tolerated
- AE by preferred term: Abdominal discomfort ([3]; Total, n = 13): 2 (15.4) n (%)
- AE by preferred term: Blood alkaline phosphatase increased ([3]; Total, n = 13): 2 (15.4) n (%)
- AE by preferred term: Cough ([3]; Total, n = 13): 2 (15.4) n (%)
- AE by preferred term: Headache ([3]; Total, n = 13): 4 (30.8) n (%)
- AE by preferred term: Oropharyngeal pain ([3]; Total, n = 13): 2 (15.4) n (%)
- AE by preferred term: Pyrexia ([3]; Total, n = 13): 2 (15.4) n (%)
- AE by preferred term: Upper respiratory tract infection ([3]; Total, n = 13): 2 (15.4) n (%)
- AEs leading to discontinuation of study treatment, number of events (nE) ([3]; Total, n = 13): 1
- AEs leading to discontinuation of study treatment, number of patients ([3]; Total, n = 13): 1 (7.7) nS (%)
- AEs of mild intensity, number of events (nE) ([3]; Total, n = 13): 35
- AEs of mild intensity, number of patients ([3]; Total, n = 13): 8 (61.5) nS (%)
- AEs of moderate intensity, number of events (nE) ([3]; Total, n = 13): 3
- AEs of moderate intensity, number of patients ([3]; Total, n = 13): 2 (15.4) nS (%)
- AEs of severe/serious intensity, number of events (nE) ([3]; Total, n = 13): 0
- AEs of severe/serious intensity, number of patients ([3]; Total, n = 13): 0 nS (%)
- Study drug-related AEs leading to discontinuation of study treatment, number of events (nE) ([3]; Total, n = 13): 1
- Study drug-related AEs leading to discontinuation of study treatment, number of patients ([3]; Total, n = 13): 1 (7.7) nS (%)
- Study drug-related AEs, number of events (nE) ([3]; Total, n = 13): 9
- Study drug-related AEs, number of patients ([3]; Total, n = 13): 4 (30.8) nS (%)
- Total AEs, number of events (nE) ([3]; Total, n = 13): 38
- Total AEs, number of patients ([3]; Total, n = 13): 9 nS (%) and 9 (69.2) nS (%)
- Study drug-related AEs, number of patients ([3]; Total, n = 13, listed as iptacopan): 4 nS (%)
- Dose dependence of the AE profile of the 2 cohorts ([3]; in vivo): no dose-dependent changes in the AE profile
- Severe or serious AEs ([3]; until data cutoff): no severe or serious AEs
- Breakthrough hemolysis [3, 8]: no breakthrough hemolysis was observed; also recorded: no thromboembolic events or breakthrough hemolysis were reported
- Severe or serious AEs [3, 8]: no severe or serious adverse events reported; also recorded: no serious nor severe AEs
- Thromboembolic events ([3]; until data cutoff, no prophylactic anticoagulation): No thromboembolic events were reported; also recorded: no thromboembolic events were observed; also recorded: no thromboembolic events or breakthrough hemolysis were reported
- Dose proportionality of exposure (AUClast and Cmax) ([4]; 25 to 200 mg twice daily): underproportional in relationship to dose
- Mean trough level exposures ([4]; doses of ≥50 mg twice daily, steady state): ≥ 900 ng/mL
- AUC(0-t) ([4]; human, plasma, oral, 25 mg): 6.29 µg·h/mL
- AUC(0-t) ([4]; human, plasma, oral, 200 mg): 19.9 µg·h/mL
- Cmax ([4]; human, plasma, oral, 200 mg): 4.52 µg/mL
- Suppression of alternative pathway activity (Wieslab assay) [5]: near-maximal inhibition
- Bb levels (fragment Bb): decreased rapidly
- Absorption [6, 9]: high absorption
- Clearance [6, 9]: moderate clearance
- Direct renal excretion (share of clearance) [6]: ~25%
- Ethnic sensitivity [6]: no ethnic sensitivity
- Food effect [6]: no food effect
- Terminal half-life in human plasma [6]: approximately 20 hours
- Effect of iptacopan add-on on hemolysis and Hb levels [7]: significant reductions in both intra- and extravascular hemolysis and transfusion-free improvements in Hb levels
